# Variants at the floor of the assay were thinned out.
# B1: tRNA (parent)
# chain: GUUCCGUUGGCGUAAUGGUAACGCGUCUCCCUCCUAAGGAGAAGACUGCGGGUUCGAGUCCCGUACGGAACG
# Variants of: B1
# Test: yeast fitness relative to wild type (ratio to wild type); higher = fitter; tRNA-Arg(CCU), competitive growth, 37 C, YPD
# Method in brief: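 Genotype frequency changes were the basis for Darwinian fitness relative to wild type. The frequencies came from 100-nucleotide paired-end sequencing of gene amplicons from the start population and each end population of pooled yeast strains with tRNA-Arg(CCU) gene variants at the native locus. Competition ran in YPD at 37°C for 24 hours in six replicates, genotypes needed ≥ 100 starting reads, and estimates < 0.5 were set to 0.5.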
row,Variant,yeast fitness
1,GUUUCGUUGGCGUAAUGGUAACGGGUCUCCCUCCUAAGGAGAGGACUGCGGGUUCGAGUCCCUAACGGAACG [C4U C24G A43G G63U U64A],≤ 0.5
2,GUUUCGUUGGCGUAAUGGUAAUGCGUCUCCCUCCCAAGGAGAAGACUGCGGGUUCAAGUCCCGUACGGACCG [C4U C22U U35C G56A A70C],≤ 0.5
3,GUUUCGUUGGCGUAAUGGUAACGCGUUUCCCUCCUAAGGAGAAGACUGCGGGUUCAAGUCCCGUACGGAACG [C4U C27U G56A],0.694
4,GUUUCGUUGGCGUAAUGGUAACGCGUCUACGUCCUAAGGAGCAGUCUGCGGGUUCGAGUCCCGUCCGGAACG [C4U C29A C31G A42C A45U A65C],≤ 0.5
5,GUUUCGUUGGCGUAAUGGUAACGUGUCUCCCUCCUAAGGAGAAGACUGCGGGUUCGAGUCCCGUACGGCACG [C4U C24U A69C],0.677
6,GUUUCGUUGGUGUAAUGGUAACGCCUCUCCCUCCUAAGGAAAAGACUGCGGGUCCGAGUCCCGUACGGAACG [C4U C11U G25C G41A U54C],≤ 0.5
7,GUUUCGUUGGCGUAAUGGUAAUGCGUCUCCCUCAUAAGGAGAAGACUGCGGGUUCGAGUCCCGUACGGAACG [C4U C22U C34A],0.548
8,GUUUCGUUGGUGUAAUGGUAACGCGUCAGCCUCCUAAGGAGAAGACUGCGAGUUCAAGUCCCGUACCGAACG [C4U C11U U28A C29G G51A G56A G67C],≤ 0.5
9,GUUUCGUUGGCGUAAUGGUAACGAGUCUCCAUCCUAAGGUGCAGACUGAGGGUUCGAGUCCCGUACGGAACG [C4U C24A C31A A40U A42C C49A],≤ 0.5
10,GUUUCGUUGGCGUAAUGGUAACGUGUCCCACUCCUAAGGAGAAGACUGCGGGUUCGAGUCCCGUACGGAACG [C4U C24U U28C C30A],0.636
11,GUUUCGUUGGCGUAAUGGUAACGAGUCUCCCUCCUAAGGAGAAGACGGCGGGUUCGAGUCCCGUACGGAACG [C4U C24A U47G],≤ 0.5
12,GUUUCGUUGGCGUAAUGGUAAUGCGUCUCCCUUCUAAGGAGCAGACUGCGGGUUCGAGUCCCGUACGGAACG [C4U C22U C33U A42C],0.668
13,GUUUCGUUGGCGUAAUGGUAACGAGUCUCCCUCCUAAGGAGAAGACUGCGGGUUCGAGUGCCGUAUGGAACG [C4U C24A C60G C66U],≤ 0.5
14,GUUUCGUUGGCGUAAUGGUAACGCGUGUCCCUCCUAAGGAGAUGACUGCGGGUUGGAGUCCCGUACGGAACG [C4U C27G A43U C55G],≤ 0.5
15,GUUUCGUUGGCGUAAUGGUAACGAGUCUCCCUCCUAAGGAGAAGACUGCGGGUUCGAGUACCGUACGGAACG [C4U C24A C60A],0.724
16,GUUUCGUUGGCGUAAUGGUAACGUGUCUCCCUCCUAAGGAGAAGACUGCGGGUUCAAGUACCGUACGGAACG [C4U C24U G56A C60A],≤ 0.5
17,GUUUCGUUGGCGUAAUGGUAAGGCGUCUCCCUCCUAAGGAGAAGACUGCGGGUACGAGUCCCGUACGGAACG [C4U C22G U54A],0.558
18,GUUUCGUUGGCGUAAUGGUAACGCGUUUCCCCCCUAAGGAGAAGACUGCGGGUUCGAGUCCCGUACGGAACG [C4U C27U U32C],0.615
19,GUUUCGUUGGCGUAAUGGUAACGCGUGUCCCUCCUAAGGAGAAGCCUGCGGGUUUGAGUCCCGUACCGAACG [C4U C27G A45C C55U G67C],≤ 0.5

row,Variant,yeast fitness
1,GUUUCGUUGGCGUAAUGGUAAAGCGUUUCCCUCCUAAGGAGAAGACUGCGGGUUCGAGUCCCGUACGGUACG [C4U C22A C27U A69U],0.512
2,GUUUCGUUGGCGUAAUGGUAAGGCGUCUCCCUCCUAAGGAGAAGACUGCGGGUUCGAGUCCCGUACGGAACG [C4U C22G],0.943
3,GUUUCGUUGGCGUAAUGGUAACGUGUCUCCCUCCUAAGGAGAGGACUGCGGGUUCGAGUCCCGUACGGAACG [C4U C24U A43G],0.555
4,GUUUCGUUGGCGUAAUGGUAACGUGUCUCCCUCCUAAGGAGAGGACUGCGCGUCCGAGUCCCGUACGGAACG [C4U C24U A43G G51C U54C],≤ 0.5
5,GUUUCGUUGGCGUAAUGGUAACGGGACGCCCUCCUAAGGAGAAGACCGCGGGUUCGAGUCCCGUACGGAACG [C4U C24G U26A U28G U47C],≤ 0.5
6,GUUUCGUUGGCGUAAUGGUAACGUGUCUCCCUCCUCAGGAGAAGACUGCGGGUUCGAGUCCCCUAGGGAACG [C4U C24U A36C G63C C66G],≤ 0.5
7,GUUUCGUUGGCGUAAUGGUAAUGCGUCUCCCUCCUAAGGAGAAGACUGCGGGUUCGAGUCCCGUAUGGAACG [C4U C22U C66U],0.624
8,GUUUCGUUGGCGUAAUGGUAACGGGUCUCCCUCCUAAGGAGCAGACUGCGGGUUCGAGUCCCGUACGGAACG [C4U C24G A42C],≤ 0.5
9,GUUUCGUUGGCGUAAUGGUAAUGCGUCUCCUUCCUAAGGAGAAGACUGCGGGUUCGUGUCCCGUACGGAACG [C4U C22U C31U A57U],≤ 0.5
10,GUUUCGUUGGCGUAAUGGUAAUGCGUCUCCUUCCUAAGGAGAAGACUGCGGGUUCGAGUGCCGUACGGAACG [C4U C22U C31U C60G],0.545
11,GUUUCGUUGGCGUAAUGGUAAUGCGUCUCCUUCCUAAGGAGAAGACUGCGGGUUCGAGUCCCGUACGGAACG [C4U C22U C31U],0.645
12,GUUUCGUUGGCGUAAUGGUAAGGCGUCUCCCUCCCAAGGAGAAGACUGCGGGUUCGAGUCCCGUACGGAACG [C4U C22G U35C],0.641
13,GUUUCGUUGGCGUAAUGGUAACGCGUGUCCCUCCUAAGGAGAAGCCUGCGGGUUUGAGUCCCGUACGGAACG [C4U C27G A45C C55U],0.559
14,GUUUCGUUGGCGUAAUGGUAAGGCGUCUCCCUCCUAAGGAGAAGACUGCCGGUUCGAGUCCCGUACGGAACG [C4U C22G G50C],0.533
15,GUUUCGUUGGCGUAAUGGUAACGAGUCUCGCUCCUAAGGAGAAGACUGCGGGUUCGAGUCCCGUACGGAACG [C4U C24A C30G],0.554
16,GUUUCGUUGGCGUAAUGGUAACGCGUUUGCCUCCUAAGGAGCAGACUGCGGGUUCGAGUCCCGUACGGAACG [C4U C27U C29G A42C],≤ 0.5
17,GUUUCGUUGGCGUAAUGGUAACGCGUUUCCCUCCUAAGGAGAGGACUGCGGGUUCGAGUCCCGUACGGAACG [C4U C27U A43G],0.649
18,GUUUCGUUGGCGUAAUGGUAACGCGUUUCCCUACUAAGGAGAAGCCUGCGGGUACGAGUCCCGUACGGAACG [C4U C27U C33A A45C U54A],≤ 0.5
